Converted amounts (≈) assume the structure as drawn.
Key:
Staphylococcus aureus [1] = experiment: AUC/MIC ratio of methicillin-resistant Staphylococcus aureus infected neutropenic mouse thigh infection model at 43 mg/kg, ip administered every 72 hrs by static effect experiment; assay type: functional; conditions: route intraperitoneal
Streptococcus pneumoniae [2] = experiment: Bactericidal activity against penicillin-susceptible Streptococcus pneumoniae ATCC 10813 infected neutropenic Swiss ICR mouse thigh infection model assessed as drug level causing 2-log reduction of bacterial count at 1.26 mg/kg, ip dosed every 36 hrs; assay type: functional; conditions: route intraperitoneal
Method in brief: (§1)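 Neutropenic mice (cyclophosphamide ip 150 mg/kg day −4, 100 mg/kg day −1, then every 48 h) received 0.1 ml log-phase inoculum per thigh under halothane. Intraperitoneal dalbavancin started 2 h later and was given for 6 days at q12h, q24h, q36h or q72h, two mice per regimen. Thigh CFU were counted at 144 h. Endpoint doses relative to start-of-therapy counts came from Hill-model nonlinear regression and are expressed per 24 h.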

Streptococcus pneumoniae [3] = experiment: AUC/MIC ratio of Streptococcus pneumoniae 1325 infected neutropenic mouse thigh infection model at 1.6 mg/kg, ip administered every 24 hrs by 1-log killing experiment; assay type: functional; conditions: route intraperitoneal
Staphylococcus aureus [4] = experiment: Antibacterial activity against Staphylococcus aureus Smith by microdilution method; assay type: functional
Method in brief: (§2)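 MICs in duplicate on at least two occasions by standard CLSI broth microdilution; S. aureus grown and quantified in Mueller-Hinton broth/agar.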

Streptococcus pneumoniae [5] = experiment: Bactericidal activity against penicillin-susceptible Streptococcus pneumoniae ATCC 10813 infected neutropenic Swiss ICR mouse thigh infection model assessed as drug level causing 2-log reduction of bacterial count at 2.3 mg/kg, ip dosed every 12 hrs; assay type: functional; conditions: route intraperitoneal; method in brief: as §1
Streptococcus pneumoniae [6] = experiment: Bactericidal activity in Streptococcus pneumoniae ATCC 10813 infected neutropenic mouse thigh infection model assessed as drug level causing 2-log reduction of bacterial count at 4.13 mg/kg/6days; assay type: functional
Staphylococcus aureus [7] = experiment: AUC/MIC ratio of Staphylococcus aureus ATCC 25923 infected neutropenic mouse thigh infection model at 60 mg/kg, ip administered every 24 hrs by 2-log killing experiment; assay type: functional; conditions: route intraperitoneal
Staphylococcus aureus [8] = experiment: AUC/MBC ratio of Staphylococcus aureus 31005 infected neutropenic mouse thigh infection model at 127 mg/kg, ip administered every 72 hrs by 2-log killing experiment; assay type: functional; conditions: route intraperitoneal
Streptococcus pneumoniae [9] = experiment: AUC/MIC ratio of Streptococcus pneumoniae ATCC 10813 infected neutropenic mouse thigh infection model at 0.77 mg/kg, ip administered every 72 hrs by 1-log killing experiment; assay type: functional; conditions: route intraperitoneal
Streptococcus pneumoniae [10] = experiment: AUC/MIC ratio of Streptococcus pneumoniae 1325 infected neutropenic mouse thigh infection model at 0.99 mg/kg, ip administered every 72 hrs by 1-log killing experiment; assay type: functional; conditions: route intraperitoneal
Streptococcus pneumoniae [11] = experiment: AUC/MIC ratio of Streptococcus pneumoniae 1199 infected neutropenic mouse thigh infection model at 0.57 mg/kg, ip administered every 24 hrs by 2-log killing experiment; assay type: functional; conditions: route intraperitoneal
Streptococcus pneumoniae [12] = experiment: Bactericidal activity in Streptococcus pneumoniae ATCC 10813 infected non-neutropenic mouse thigh infection model assessed as drug level causing 1-log reduction of bacterial count at 2.03 mg/kg/6days; assay type: functional
[13] = Cmax in bacterial pathogen-infected neutropenic Swiss ICR mouse thigh infection model at 5 mg/kg, ip; assay type: ADME, organism-based; design: dose 5 mg/kg, route intraperitoneal; conditions: in vivo
Method in brief: (§3)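 Thigh-infected neutropenic mice received single intraperitoneal doses (2.5, 5, 10, 20, 40, 80 mg/kg; 0.2 ml/dose). Blood was drawn by retroorbital aspiration from groups of three mice at 0.5, 1, 2, 4, 6, 24, 48, 72 and 96 h. Plasma levels were measured by microbiologic assay with Bacillus subtilis (detection limit 0.10 mg/liter). Noncompartmental analysis was used: half-life by linear least-squares regression, AUC by trapezoidal rule.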

Staphylococcus aureus [14] = experiment: AUC/MIC ratio of Staphylococcus aureus 33591 infected neutropenic mouse thigh infection model at 27.7 mg/kg, ip administered every 24 hrs by 1-log killing experiment; assay type: functional; conditions: route intraperitoneal
Staphylococcus aureus [15] = experiment: AUC/MBC ratio of Staphylococcus aureus 307109 infected neutropenic mouse thigh infection model at 34 mg/kg, ip administered every 72 hrs by 1-log killing experiment; assay type: functional; conditions: route intraperitoneal
Staphylococcus aureus [16] = experiment: Bactericidal activity against […] Staphylococcus aureus ATCC 29213 infected neutropenic Swiss ICR mouse thigh infection model assessed as drug level causing 2-log reduction of bacterial count at 15 mg/kg, ip dosed every 36 hrs; assay type: functional; conditions: route intraperitoneal
Staphylococcus aureus [17] = experiment: AUC/MIC ratio of Staphylococcus aureus ATCC 25923 infected neutropenic mouse thigh infection model at 51.2 mg/kg, ip administered every 24 hrs by 1-log killing experiment; assay type: functional; conditions: route intraperitoneal
[18] = Half life in bacterial pathogen-infected neutropenic Swiss ICR mouse thigh infection model at 2.5 mg/kg, ip; assay type: ADME, organism-based; design: dose 2.5 mg/kg, route intraperitoneal; conditions: in vivo
Method in brief: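 Single ip dose (0.2 ml) given to thigh-infected neutropenic ICR Swiss mice. Retro-orbital blood taken from groups of three at 0.5–96 h; plasma assayed microbiologically with Bacillus subtilis (detection limit 0.10 mg/liter). Half-life derived by linear least-squares regression within a noncompartmental analysis.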

Staphylococcus aureus [19] = experiment: AUC/MBC ratio of Staphylococcus aureus 307109 infected neutropenic mouse thigh infection model at 31 mg/kg, ip administered every 72 hrs by static effect experiment; assay type: functional; conditions: route intraperitoneal
Serum = experiment: Protein binding in Staphylococcus aureus infected neutropenic mouse serum; assay type: ADME, organism-based; conditions: in vivo
Method in brief: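 MICs for S. aureus ATCC 25923 and an MRSA strain were compared in broth, heat-treated (100°C, 30 min) 95% mouse serum and 95% serum ultrafiltrate, using arithmetic dilutions of 0.02 mg/liter per tube. Bound fraction = (MIC in serum − MIC in ultrafiltrate)/MIC in serum.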

Staphylococcus aureus [20] = experiment: Bactericidal activity against […] Staphylococcus aureus ATCC 29213 infected neutropenic Swiss ICR mouse thigh infection model assessed as drug level causing 2-log reduction of bacterial count at 10 mg/kg, ip dosed every 72 hrs; assay type: functional; conditions: route intraperitoneal
Staphylococcus aureus [21] = experiment: AUC/MBC ratio of Staphylococcus aureus Smith infected neutropenic mouse thigh infection model at 33.5 mg/kg, ip administered every 24 hrs by static effect experiment; assay type: functional; conditions: route intraperitoneal
[22] = Half life in bacterial pathogen-infected neutropenic Swiss ICR mouse thigh infection model at 10 mg/kg, ip; assay type: ADME, organism-based; design: dose 10 mg/kg, route intraperitoneal; conditions: in vivo; method in brief: as §3
Streptococcus pneumoniae [23] = experiment: AUC/MIC ratio of Streptococcus pneumoniae ATCC 10813 infected neutropenic mouse thigh infection model at 1.75 mg/kg, ip administered every 24 hrs by 2-log killing experiment; assay type: functional; conditions: route intraperitoneal
Streptococcus pneumoniae [24] = experiment: AUC/MIC ratio of Streptococcus pneumoniae 1325 infected neutropenic mouse thigh infection model at 1.16 mg/kg, ip administered every 72 hrs by 2-log killing experiment; assay type: functional; conditions: route intraperitoneal
Staphylococcus aureus [25] = experiment: AUC/MIC ratio of methicillin-resistant Staphylococcus aureus infected neutropenic mouse thigh infection model at 62 mg/kg, ip administered every 72 hrs by 1-log killing experiment; assay type: functional; conditions: route intraperitoneal
Streptococcus pneumoniae [26] = experiment: Antibacterial activity against Streptococcus pneumoniae 1293 by microdilution method; assay type: functional
Method in brief: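 MIC and MBC were determined by CLSI broth microdilution, in duplicate on at least two occasions. Staphylococci were grown in Mueller-Hinton broth and agar; pneumococci were plated on sheep blood agar.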

Staphylococcus aureus [27] = experiment: Antibacterial activity against Staphylococcus aureus 33591 by microdilution method; assay type: functional; method in brief: as §2
[28] = Cmax in bacterial pathogen-infected neutropenic Swiss ICR mouse thigh infection model at 40 mg/kg, ip; assay type: ADME, organism-based; design: dose 40 mg/kg, route intraperitoneal; conditions: in vivo; method in brief: as §3

## CN[C@H]1C(=O)N[C@@H]2Cc3ccc(cc3)Oc3cc4cc(c3O[C@@H]3O[C@H](C(=O)O)[C@@H](O)[C@H](O)[C@H]3NC(=O)CCCCCCCCC(C)C)Oc3ccc(cc3Cl)[C@@H](O)[C@@H]3NC(=O)[C@H](NC(=O)[C@@H]4NC(=O)[C@@H](NC2=O)c2cc(cc(O)c2Cl)Oc2cc1ccc2O)c1ccc(O)c(c1)-c1c(O[C@H]2O[C@H](CO)[C@@H](O)[C@H](O)[C@@H]2O)cc(O)cc1[C@@H](C(=O)NCCCN(C)C)NC3=O [DALBAVANCIN]
Staphylococcus aureus [1]
  RatioAUC/MIC: 147
Streptococcus pneumoniae [2]
  Activity: 1.81
Streptococcus pneumoniae [3]
  RatioAUC/MIC: 31.8
Staphylococcus aureus [4]
  MBC: 0.25 µg/mL (≈ 0.138 µM)
  MIC: 0.06 µg/mL (≈ 0.033 µM)
Streptococcus pneumoniae [5]
  Activity: 3.5
Streptococcus pneumoniae [6]
  Activity: 4.62
Staphylococcus aureus [7]
  RatioAUC/MIC: 289
Staphylococcus aureus [8]
  Ratio: 217
Streptococcus pneumoniae [9]
  RatioAUC/MIC: 1.6
Streptococcus pneumoniae [10]
  RatioAUC/MIC: 8.8
Streptococcus pneumoniae [11]
  RatioAUC/MIC: 22.7
Streptococcus pneumoniae [12]
  Activity: 2.35
[13]
  Cmax: 29 µg/mL
Staphylococcus aureus [14]
  RatioAUC/MIC: 121
Staphylococcus aureus [15]
  Ratio: 12.9
Staphylococcus aureus [16]
  Activity: 122
Staphylococcus aureus [17]
  RatioAUC/MIC: 250
[18]
  half-life: 13.1 h
Staphylococcus aureus [19]
  Ratio: 11.3
Serum
  Activity: 98.4%
Staphylococcus aureus [20]
  Activity: 128
Staphylococcus aureus [21]
  Ratio: 75
[22]
  half-life: 12.5 h
Streptococcus pneumoniae [23]
  RatioAUC/MIC: 9.9
Streptococcus pneumoniae [24]
  RatioAUC/MIC: 17.6
Staphylococcus aureus [25]
  RatioAUC/MIC: 202
Streptococcus pneumoniae [26]
  MBC: 0.004 µg/mL (≈ 0.0022 µM)
  MIC: 0.004 µg/mL (≈ 0.0022 µM)
Staphylococcus aureus [27]
  MBC: 0.25 µg/mL (≈ 0.138 µM)
  MIC: 0.12 µg/mL (≈ 0.0661 µM)
[28]
  Cmax: 663 µg/mL

From ChEMBL document CHEMBL1145462, “In vivo pharmacodynamic activity of the glycopeptide dalbavancin” (Antimicrob Agents Chemother, 2007)
